p-CIP stab down: compounds decreasing mouse p/CIP protein stability; actives 0.01% (n = 290,000); decrease of EGFP signal, % at 10 µM; Q05BA5; F442A p/CIP-EGFP cells, EGFP fluorescence, 16 h;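 active means EGFP signal decrease of at least 30% at 10 µM or well 3 SD below plate mean, unless failing retest; inactive means the rest, including hits failing retest or dose response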
T cruzi repl: blocks replication of Trypanosoma cruzi | actives 1.4% (n = 300,000) | T. cruzi beta-gal in NIH3T3, luminescence, 90 h | inhibition, % (concentration not given with the values);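 active means mean inhibition across valid replicates above about 55%, limit read from the data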;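 further: signal also drops with host cell toxicity which is not excluded here; higher percent means less beta-gal luminescence so fewer parasites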
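Assay system: NIH/3T3 fibroblasts plus reporter T. cruzi. Amount: NIH/3T3 cells, 5,000 per well. Buffer or medium: DMEM, 2% fetal bovine serum. Doses: compound pinned at 50 nL/well, DMSO. Schedule: ≥90 h infection period, 3 h prior cell attachment. Signal: luminescent β-galactosidase signal after 60 min lysis. Read-out: parasite load inhibition, %.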
PP1 counter: blocks human PP1-alpha phosphatase, a PP5 counter-screen. purified PP1alpha, OMFP fluorescence. inhibition, % at 6.7 µM. actives 0.9% (n = 320,000);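 active means inhibition above the mean inhibition of all tested compounds plus 3 SD, computed separately for each screening campaign, cut at about 15% in these data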
Target sequence (P62136 whole entry, looked up): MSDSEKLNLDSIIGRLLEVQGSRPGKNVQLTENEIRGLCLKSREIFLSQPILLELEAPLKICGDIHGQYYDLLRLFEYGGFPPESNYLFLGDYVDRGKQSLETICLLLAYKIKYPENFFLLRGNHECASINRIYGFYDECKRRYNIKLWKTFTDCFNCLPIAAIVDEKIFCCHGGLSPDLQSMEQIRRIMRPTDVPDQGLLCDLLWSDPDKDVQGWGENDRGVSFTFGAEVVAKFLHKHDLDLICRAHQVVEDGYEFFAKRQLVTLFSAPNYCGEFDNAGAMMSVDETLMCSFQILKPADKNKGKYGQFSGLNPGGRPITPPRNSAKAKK
UBC13 inh: blocks human UBC13 polyubiquitin chain formation. P61088. TR-FRET. inhibition, % at 20 µM. actives 0.47% (n = 330,000); in the data active means inhibition above about 45%, passing the limit was not always enough
Target sequence (P61088 whole entry, looked up): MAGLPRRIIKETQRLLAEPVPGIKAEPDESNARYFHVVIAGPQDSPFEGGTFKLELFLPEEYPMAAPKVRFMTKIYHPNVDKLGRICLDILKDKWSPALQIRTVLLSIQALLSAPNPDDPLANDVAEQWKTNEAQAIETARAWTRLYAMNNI
AI-2 QS modul: Vibrio harveyi AI-2 quorum sensing modulation; Vibrio harveyi JMH597 AI-2 luminescence/OD600 ratio, 9 h; stronger effect = lower value; strain lacks LuxN and CqsS sensors; 0 = neutral-control median; AID 2094; actives 0.4% (n = 300,000); activity change, % at 7.5 µM; in the data active means activity change below about -75%, passing the limit was not always enough;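 further: luminescence divided by OD600 gain over 9 h not by final OD600 alone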
Casp3 counter: caspase-3 inhibition (UBC13 counter-screen); inhibition, % at 20 µM; shares compounds with UBC13 inh; Recombinant caspase-3, Caspase-Glo 3/7 luminescence, 60 min; actives 4% (n = 1,400);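 active means mean inhibition across replicates above about 26%, limit read from the data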
UBC13 conf: confirmation of human UBC13 polyubiquitin inhibitors | inhibition, % at 10 µM | shares compounds with UBC13 inh | UBC13 polyubiquitination, TR-FRET, biochemical | actives 68% (n = 1,400); in the data active means inhibition above about 45%
Numbers stand for hits; 0 = inactive; ? = inconclusive; - = no result shown. Rows were chosen to be rich in hits. Some 2.8% of all compounds tested hit in one or more screens of this group.

SMILES | p-CIP stab down | T cruzi repl | PP1 counter | UBC13 inh | AI-2 QS modul | Casp3 counter | UBC13 conf
O=C(CSc1cc(Cl)ccc1Cl)NCC(=O)Nc1ccc(F)c(F)c1F | 0 | 0 | 0 | 70.7 | 0 | 0 | 78.6
CCC(=O)NC(=S)NNC(=O)c1ccc([N+](=O)[O-])cc1 | 0 | 0 | 0 | 67.5 | 0 | 0 | 86.6
O=C(/C=C/c1cccs1)N1CCC2(CC1)Oc1ccc(Cl)cc1C(=O)C21CC(c2cccnc2)=NO1 (stereo unspecified) | 0 | 0 | 0 | 0 | 0 | - | -
CCOC(=O)c1cc(-c2ccccc2)nc2ccc(C)cc12 | 0 | 0 | 0 | 54 | 0 | 0 | 0
Cc1ccc2c(c1)c1nc3ccccc3nc1n2C | 0 | 0 | 0 | 52.9 | 0 | 0 | 0
CCn1cnc2cc(NCc3ccc(OC)cc3)ccc21 | 0 | 0 | 0 | 0 | 0 | - | -
CCCn1c(SCC(=O)N2c3ccccc3Sc3ccccc32)nc2c1c(=O)n(C)c(=O)n2C | 0 | 0 | 0 | 0 | 0 | - | -
Cc1cc(C)nc(N2CCCC(CCC(=O)NCc3ccc(F)c(F)c3)C2)n1 (stereo unspecified) | 0 | 0 | 0 | 0 | 0 | - | -
CCCCCc1cc(=O)oc2c(C(CCN3CCCC(C)C3)c3ccc(OC)cc3)c(OC)cc(OC)c12 (stereo unspecified) | 0 | 65.8 | 0 | 65.2 | 0 | 0 | 53.1
CN1CCN(CC(=O)N2CCn3c4c(c5cc(C6CCCCC6)ccc53)CCCC42)CC1 (stereo unspecified) | 0 | 0 | 0 | 90 | 0 | 0 | 103
NC1=NC[C@H](Cc2ccc(O)cc2)N1CCC12CC3CC(CC(C3)C1)C2 | 0 | 0 | 0 | 78 | 0 | 0 | 58
C#CCOCCOCCOCCNc1nc(N2CCOCC2)nc(N2CCN(C(=O)CCCCCCCCCCNC(=O)[C@H](CO)n3cc(CCCSC)nn3)CC2)n1 | - | - | 0 | 0 | - | - | -
Cc1ccc(-c2csc3nc4c5ccccc5c(NCCCN(C)C)nn4c(=O)c23)cc1 | 0 | 0 | 0 | 97 | 0 | 0 | 100
CCC(C)[C@H]1CNCCN1CCc1cc(C(F)(F)F)cc(C(F)(F)F)c1 (stereo partly specified) | - | 0 | 0 | 60 | 0 | 0 | 0
COc1ccc(/C=C2/Sc3ccc(C(=O)NCCN4CCCCCC4)cc3NC2=O)cc1 | 0 | 0 | 0 | 67 | 0 | 0 | 86
COC(=O)c1c(NC(=O)c2nc3ccccc3s2)sc2c1CCN(C(C)=O)C2 | 0 | - | 0 | 103.5 | - | 0 | 94.0
CCCOc1ccc(C(=O)NNC(=S)NC(C)=O)cc1 | 0 | 0 | 0 | 74.9 | ? | 0 | 94.7
CCOC(=O)N1CCN(C(=O)c2ccc3c(c2)N(Cc2ccc(F)cc2)CCS3)CC1 | 0 | 0 | 0 | 48 | 0 | 0 | 0
CC1C(=O)Nc2ccccc2N1C(=O)c1cccc(C(F)(F)F)c1 (stereo unspecified) | 0 | 0 | 0 | 0 | 0 | - | -
COc1cc(NC(=O)Cc2ccc([N+](=O)[O-])cc2)c(C(=O)O)cc1OC | 0 | 0 | 0 | 0 | 0 | - | -
COc1ccc2cc3cc(C(=O)Nc4ccccc4N4CCN(C)CC4)oc3nc2c1 | 0 | 67 | 0 | 68 | 0 | 0 | 0
Cc1c(CCOC(=O)CC23CC4CC(CC(C)(C4)C2)C3)sc[n+]1CC(=O)c1ccccc1 | 0 | 0 | 0 | 63.3 | 0 | 0 | 51.6
Cn1ncc(Br)c1NC(=O)c1ccco1 | 0 | 0 | 0 | 0 | 0 | - | -
O=C(COC(=O)/C=C/c1ccc(OC(F)F)cc1)NC1CCCC1 | - | - | 0 | 0 | - | - | -
Cc1cccc(NC(=O)C2CC(=O)N(Cc3ccccc3)C2)n1 (stereo unspecified) | - | 0 | 0 | 0 | 0 | - | -
CCOc1cc(C2NC(=O)NC(c3ccccc3)=C2C(C)=O)ccc1OC(C)=O (stereo unspecified) | 0 | 0 | 0 | 0 | 0 | - | -
C#CCOCCOCCOCCNc1nc(N2CCN(C(=O)[C@H](CCCCN)n3cc([C@@H](N)C(C)CC)nn3)CC2)nc(N2CCN(C(=O)[C@H](Cc3ccc(O)cc3)n3cc([C@@H](N)CC(C)C)nn3)CC2)n1 (stereo partly specified) | 0 | 0 | 0 | 57.4 | 0 | 0 | 0
Cc1cc(S(=O)(=O)N2CCCCC2CCNC(=O)C(=O)NCc2cccnc2)ccc1F (stereo unspecified) | - | 0 | 0 | 0 | 0 | - | -
O=[N+]([O-])c1ccc(/C=N/N2CCN(c3ccncc3S(=O)(=O)N3CCCCC3)CC2)cc1 | 0 | 0 | 0 | 0 | 0 | - | -

Assay outcomes: PubChem, several laboratories
